According to ChEMBL document CHEMBL1145922, “1,2-benzisoxazole phosphorodiamidates as novel anticancer prodrugs requiring bioreductive activation” (J Med Chem, 2003):

Species: Rattus norvegicus
Assay: Percent formation of compound upon incubation of 15 with phenobarbit-induced rat liver microsomal fraction in oxic condition in presence of pCMBA at a concentration of 0 mM
Format: functional
Outline: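 Phenobarbital-induced rat liver microsomes; inhibitors SKF-525A (in methanol) or pCMBA (in DMF) at 0–4 mM final. pCMBA preincubated 30 min before NADPH; SKF-525A incubated 15 min with microsomes and NADPH. Hypoxic samples nitrogen-purged. Substrate 2.5 mM added, 30 min at 37 °C. Ketone metabolite by HPLC at 254 nm as percent of substrate; % inhibition relative to no inhibitor. Mean of two experiments.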

Q: How did the Formation turn out when `CCC(=O)c1ccccc1O` was run?
A: The Formation was 68.8%.
